We go through 15 compounds from ChEMBL document CHEMBL1136009, “Novel p53 inactivators with neuroprotective action: syntheses and pharmacological evaluation of 2-imino-2,3,4,5,6,7-hexahydrobenzothiazole and 2-imino-2,3,4,5,6,7-hexahydrobenzoxazole derivatives” (J Med Chem, 2002).

Experiment [1] deals with PC-12. Nature of the experiment: Effective concentration to induce 50 % protection of rat PC12 cells from camptothecin-induced cell death. Type of experiment: functional, cell-based. The method, boiled down: (§1)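 PC12 cells grown in RPMI1640 with 10% horse serum and 5% fetal calf serum to 70–80% confluence, seeded at 2.2×10^4 cells/mL, grown 12 h. Pretreated 6 h with compound (100–400 nM, 0.4% DMSO final), then camptothecin 40 μM for 24 h. Live cells read by BCECF AM (5 μM, 45 min) fluorescence, ex 490/em 535 nm. EC25/EC50 from logit plot versus log concentration, n = 3.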

Experiment [2] has as its system PC-12. Nature of the experiment: Effective concentration to induce 25 % protection of rat PC12 cells from camptothecin-induced cell death. It counts as functional. The method, boiled down:
as §1

Experiment [3] in a line: Neuronal survival of cells in response to compound (100 nM) addition to etoposide (2.5 uM) to hippocampal neurons. It counts as functional, Rattus norvegicus, Hippocampus. The method, boiled down:
(§2)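 Primary hippocampal cultures from embryonic day 18 Sprague–Dawley rats, used at 9–10 days in Neurobasal/B-27 medium. Compound added 1 h before the DNA-damaging agent (camptothecin or etoposide); the agents were made as 500× DMSO stocks. Viable neurons (intact neurites, smooth round soma) were counted in premarked fields before treatment and 24 h after. Results are given as percent survival, mean ± SD.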

The nature of experiment [4]: Neuroprotective action against glutamate (20 uM) induced cell death in hippocampal neurons. Type of experiment: functional, Rattus norvegicus, Hippocampus. The method, boiled down: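 E18 Sprague–Dawley rat hippocampal cultures (9–10 days old) were pretreated with compound (0.04 μM) 1 h before glutamate in Locke's medium; glutamate came from a fresh 200× saline stock. Viable neurons in premarked fields were counted before treatment and 24 h after insult onset, judged by neurite and soma morphology. Results are given as percent survival, mean ± SD.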

Experiment [5] is described as follows: Neuronal survival of cells in response to compound (100 nM) addition to camptothecin (5 uM) to hippocampal neurons. Type of experiment: functional, Rattus norvegicus, Hippocampus. The gist of the method:
as §2

Experiment [6] can be described thus: Neuronal survival of cells in response to compound (100 nM) addition to etoposide (2.5 uM) to rat hippocampal neurons. Type of experiment: functional, Hippocampus. The gist of the method:
as §2

A short description of experiment [7]: Neuronal survival of cells in response to compound (100 nM) addition to camptothecin (5 uM) to rat hippocampal neurons. Type of experiment: functional, Hippocampus. The method, boiled down: as §2

What is called EC50 is the concentration that produces a half-maximal response. Read a high EC50 as a need for much substance. A word on the EC25: it is the concentration at which the effect reaches the 25% level. A low value points to greater potency. Turning to `Nc1nc2c(s1)CCCC2`, the 50% effective concentration (EC50) in the experiment with PC-12 [1] was determined as 8750 nM. In the experiment on PC-12 [2], this compound showed an EC25 of 855 nM.

Compound `CCOC(=O)Cn1c2c(sc1=N)CCCC2` registered an EC50 in the experiment with PC-12 [1] of 595 nM. This compound returned an EC25 in the experiment with PC-12 [2] of 230 nM.

Take `N=c1sc2c(n1CC(=O)c1ccc(Cl)cc1)CCCC2`: in the experiment on PC-12 [1], it took 190 nM to reach a half-maximal effect (EC50). This compound also returned a concentration for an effect of 25% (EC25) in the experiment with PC-12 [2] of 120 nM.

In the case of `COc1ccc(C(=O)Cn2c3c(sc2=N)CCCC3)cc1`, in the experiment with PC-12 [1], the EC50 stood at 180 nM. In the experiment with PC-12 [2], the EC25 was 150 nM.

The compound `COc1cccc(C(=O)Cn2c3c(sc2=N)CCCC3)c1` returned an EC50 in the experiment on PC-12 [1] of 420 nM. This compound had an EC25 in the experiment with PC-12 [2] of 340 nM.

`CCC(=O)Cn1c2c(oc1=N)CCCC2` came in with an EC50 with PC-12 [1] of 145 nM.

For the compound `COc1ccccc1C(=O)Cn1c2c(sc1=N)CCCC2`, a half-maximal effect with PC-12 [1] (EC50) was put at 350 nM. In addition, the concentration for an effect of 25% (EC25) with PC-12 [2] is 250 nM.

Regarding `Br.CCC(=O)Cn1c2c(sc1=N)CCCC2`, the Survival in experiment [3] is on record as 71%; in experiment [4] it was 43%; in experiment [5] it was 65%. For the same compound, the EC50 in the experiment with PC-12 [1] turned out to be 570 nM. The compound also registered an EC25 in the experiment on PC-12 [2] of 410 nM.

Consider `Cc1ccc(C(=O)Cn2c3c(oc2=N)CCCC3)cc1`, for which the EC50 in the experiment on PC-12 [1] came to 70 nM. The same compound had a concentration for an effect of 25% (EC25) in the experiment with PC-12 [2] of 35 nM.

On to `N=c1sc2c(n1CC(=O)c1ccc(-c3ccccc3)cc1)CCCC2`, for which the EC50 in the experiment with PC-12 [1] came to 770 nM. In the experiment with PC-12 [2], this compound gave a concentration for an effect of 25% (EC25) of 340 nM.

In the experiment on PC-12 [1], `N=c1sc2c(n1CC(=O)c1ccc(F)cc1)CCCC2` yielded an EC50 of 380 nM. In the experiment on PC-12 [2], this compound came in with a 25% effect concentration (EC25) of 300 nM.

For the compound `Br.Cc1ccc(C(=O)Cn2c3c(sc2=N)CC(C)CC3)cc1` (configuration not stated), the EC50 with PC-12 [1] was determined as 305 nM. The compound also registered a 25% effect concentration (EC25) with PC-12 [2] of 100 nM. The Survival in experiment [6] is recorded as 60%; in experiment [7], 29%.

The compound `N=c1sc2c(n1CC(=O)c1ccc([N+](=O)[O-])cc1)CCCC2` gave an EC50 in the experiment with PC-12 [1] of 410 nM. This compound registered an EC25 with PC-12 [2] of 230 nM.

For `Br.N=c1sc2c(n1Cc1ccccc1)CCCC2`, the Survival in experiment [3] came to 78%; in experiment [4], 43%; in experiment [5], 61%. For the same compound, the concentration for a half-maximal effect (EC50) in the experiment with PC-12 [1] is 740 nM. It took 415 nM to reach the 25% level with PC-12 [2] (EC25).

Consider `N=c1sc2c(n1CC(=O)c1ccccc1)CCCC2`, for which the response with PC-12 [1] was half-maximal at 170 nM (EC50). In the experiment on PC-12 [2], the 25% effect level (EC25) was put at 80 nM.
